From ChEMBL document CHEMBL1914395, “Design, synthesis, and biological evaluation of callophycin A and analogues as potential chemopreventive and anticancer agents” (Bioorg Med Chem, 2011)

Assays:
[1] = biological target: T1, Nitric oxide synthase, inducible (Mus musculus) (UniProt P29477); assay: Inhibition of iNOS-mediated nitric oxide production in LPS-stimulated mouse RAW 264.7 cells at 50 uM pretreated 15 mins before LPS challenge measured after 20 hrs relative to control; format: cell-based
T1 sequence (whole entry): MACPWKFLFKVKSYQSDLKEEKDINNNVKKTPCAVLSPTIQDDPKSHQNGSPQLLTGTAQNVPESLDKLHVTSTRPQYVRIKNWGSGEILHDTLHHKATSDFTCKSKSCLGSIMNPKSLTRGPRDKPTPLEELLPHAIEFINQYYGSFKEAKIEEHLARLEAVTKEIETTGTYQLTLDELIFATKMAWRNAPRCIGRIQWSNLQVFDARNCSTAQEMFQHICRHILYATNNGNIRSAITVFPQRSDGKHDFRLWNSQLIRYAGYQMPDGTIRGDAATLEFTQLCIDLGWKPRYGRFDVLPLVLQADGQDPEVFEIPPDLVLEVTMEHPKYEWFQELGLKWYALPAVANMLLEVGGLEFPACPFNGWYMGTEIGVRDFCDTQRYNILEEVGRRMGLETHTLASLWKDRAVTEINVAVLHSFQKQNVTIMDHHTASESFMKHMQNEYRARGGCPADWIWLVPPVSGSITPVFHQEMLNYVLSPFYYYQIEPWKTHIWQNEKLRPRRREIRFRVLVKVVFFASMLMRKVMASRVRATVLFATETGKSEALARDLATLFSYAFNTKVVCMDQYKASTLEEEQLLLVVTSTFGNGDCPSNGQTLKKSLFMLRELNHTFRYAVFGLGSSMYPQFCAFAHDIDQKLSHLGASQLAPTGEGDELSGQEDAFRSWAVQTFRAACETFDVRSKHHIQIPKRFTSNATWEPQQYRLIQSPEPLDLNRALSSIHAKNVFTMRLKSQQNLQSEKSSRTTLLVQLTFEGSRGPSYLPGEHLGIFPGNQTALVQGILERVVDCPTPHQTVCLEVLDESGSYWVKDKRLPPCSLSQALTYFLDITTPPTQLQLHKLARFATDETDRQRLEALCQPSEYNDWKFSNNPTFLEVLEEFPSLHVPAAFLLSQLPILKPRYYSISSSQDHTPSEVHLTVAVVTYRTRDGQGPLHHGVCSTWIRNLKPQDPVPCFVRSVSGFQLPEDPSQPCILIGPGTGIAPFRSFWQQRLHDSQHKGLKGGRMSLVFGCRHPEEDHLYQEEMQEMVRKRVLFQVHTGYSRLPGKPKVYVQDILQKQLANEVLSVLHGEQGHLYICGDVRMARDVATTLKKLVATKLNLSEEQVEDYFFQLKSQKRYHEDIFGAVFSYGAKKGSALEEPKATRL
Method in brief: (§1)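 RAW 264.7 cells cultured 24 h at 37°C, then given serially diluted compounds for 15 min before LPS (1 μg/mL) for 20 h. Nitrite in the medium measured with Griess reagent at 540 nm against a sodium nitrite standard curve. Cytotoxicity checked by SRB under the same conditions.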

[2] = biological target: NAD(P)H dehydrogenase [quinone] 1 (Mus musculus) (UniProt Q64669); assay: Induction of quinone reductase 1 in mouse Hepa 1c1c7 cells assessed as concentration of compound required to double enzyme activity by MTT assay; format: cell-based
Method in brief: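 Dose-response in Hepa 1c1c7 cells, run for substances with induction ratio >2 at 50 μM. QR1 activity measured as menadiol-mediated, NADPH-dependent MTT reduction to formazan, normalised to crystal violet protein content. CD is the concentration that doubles specific activity relative to DMSO control.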

[3] = biological target: T2, Nitric oxide synthase, inducible (Mus musculus, UniProt P29477); assay: Inhibition of iNOS-mediated nitric oxide production in LPS-stimulated mouse RAW 264.7 cells pretreated 15 mins before LPS challenge measured after 20 hrs relative to control; format: cell-based; method in brief: as §1
T2 sequence (P29477 whole entry): T1 sequence (whole entry)

[4] = biological target: T1, Nitric oxide synthase, inducible (Mus musculus); assay: Inhibition of iNOS-mediated nitric oxide production in LPS-stimulated mouse RAW 264.7 cells assessed as cell survival at 50 uM pretreated 15 mins before LPS challenge measured after 20 hrs relative to control; format: cell-based
Method in brief: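 RAW 264.7 cells were incubated at 37°C, 5% CO2 for 24 h. They were then exposed to compound for 15 min before LPS (1 μg/mL) was added for 20 h. Cytotoxicity was measured by SRB staining under the same conditions. Survival is expressed as % relative to vehicle-treated controls at 50 μM.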

Aromatase = biological target: T3, Aromatase (Homo sapiens, UniProt P11511); assay: Inhibition of aromatase at 50 uM after 10 mins preincubation by plate reader relative to control
T3 sequence (P11511 whole entry): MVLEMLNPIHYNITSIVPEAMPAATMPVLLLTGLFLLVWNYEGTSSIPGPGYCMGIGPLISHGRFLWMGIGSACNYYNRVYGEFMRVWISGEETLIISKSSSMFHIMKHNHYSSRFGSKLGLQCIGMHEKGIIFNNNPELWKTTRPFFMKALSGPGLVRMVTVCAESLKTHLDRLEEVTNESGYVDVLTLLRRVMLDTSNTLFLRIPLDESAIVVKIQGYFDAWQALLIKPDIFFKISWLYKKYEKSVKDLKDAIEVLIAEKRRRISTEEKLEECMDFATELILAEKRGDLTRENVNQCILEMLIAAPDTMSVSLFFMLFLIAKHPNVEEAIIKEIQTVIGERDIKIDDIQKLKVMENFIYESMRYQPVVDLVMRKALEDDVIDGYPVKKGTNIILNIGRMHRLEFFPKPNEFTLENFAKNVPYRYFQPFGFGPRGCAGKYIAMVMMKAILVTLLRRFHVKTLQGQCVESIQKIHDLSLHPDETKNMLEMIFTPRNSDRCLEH
Method in brief: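 CYP19 enzyme. Compound pre-incubated 10 min with an NADPH-regenerating system (NADP+, glucose 6-phosphate, G6PDH, MgCl2, albumin) in 50 mM potassium phosphate pH 7.4. Enzyme and 0.4 μM dibenzylfluorescein substrate then added, 30 min at 37 °C. Quenched with 2 N NaOH and incubated a further 2 h at 37 °C. Fluorescence read at ex 485/em 530 nm. Compound tested at 50 μM.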

[5] = biological target: NAD(P)H dehydrogenase [quinone] 1 (Mus musculus) (UniProt Q64669); assay: Induction of quinone reductase 1 activity in mouse Hepa-1c1c7 cells assessed as cell survival at 50 uM by MTT assay relative to control; format: cell-based
HEK293 [6] = assay: Inhibition of TNF-alpha-induced NFkappaB activation in human HEK293 cells assessed as cell survival at 50 uM after 6 hrs by luciferase assay relative to control; format: cell-based
[7] = biological target: NAD(P)H dehydrogenase [quinone] 1 (Mus musculus) (UniProt Q64669); assay: Induction of quinone reductase 1 activity in mouse Hepa-1c1c7 cells at 50 uM by MTT assay relative to untreated control; format: cell-based
Method in brief: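 Hepa 1c1c7 murine hepatoma cells treated with compound at 50 μM. QR1 measured by NADPH-dependent, menadiol-mediated reduction of MTT to formazan. Protein measured by crystal violet staining of identical plates. Specific activity is nmol formazan per mg protein per min. Induction ratio is treated versus DMSO-treated control.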

MCF7 [8] = assay: Antiproliferative activity against human MCF7 cells assessed as survival at 50 uM after 72 hrs by SRB assay relative to control; format: functional; conditions: MCF7, 72 h, read-out: Survival
Method in brief: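 MCF7 cells (1 × 10^4 per well) were plated onto compound and kept at 37°C, 5% CO2 for 72 h. Cells were fixed in 10% TCA for 30 min and stained with 0.4% SRB in 1% acetic acid for 30 min. Bound dye was dissolved in 10 mM Tris (pH 10.0) and read at 515 nm. Survival is given as % of DMSO-treated controls, screened at 50 μM.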

HEK293 [9] = assay: Inhibition of TNF-alpha-induced NFkappaB activation in human HEK293 cells at 50 uM after 6 hrs by luciferase assay relative to control; format: cell-based
Method in brief: (§2)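 Cells incubated 6 h with TNFα plus test compound, then luciferase activity measured. Results expressed as percent of TNFα-treated control. Screening concentration 50 μM.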

[10] = Inhibition of TNF-alpha-induced NFkappaB activation in human HEK293 cells after 6 hrs by luciferase assay; format: cell-based; conditions: HEK293, 6 h; method in brief: as §2
MCF7 [11] = assay: Antiproliferative activity against human MCF7 cells after 72 hrs by SRB assay; format: functional, cell-based; conditions: MCF7, 72 h
Method in brief: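 MCF7 cells, 1 × 10^4 per well, plated directly onto compounds and incubated 72 h at 37°C, 5% CO2. Fixed with 10% TCA, stained with 0.4% SRB in 1% acetic acid. Bound dye dissolved in 10 mM Tris pH 10.0, absorbance read at 515 nm. Survival expressed relative to DMSO-treated controls.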

Sequence of NAD(P)H dehydrogenase [quinone] 1 (Mus musculus) (Q64669 whole entry): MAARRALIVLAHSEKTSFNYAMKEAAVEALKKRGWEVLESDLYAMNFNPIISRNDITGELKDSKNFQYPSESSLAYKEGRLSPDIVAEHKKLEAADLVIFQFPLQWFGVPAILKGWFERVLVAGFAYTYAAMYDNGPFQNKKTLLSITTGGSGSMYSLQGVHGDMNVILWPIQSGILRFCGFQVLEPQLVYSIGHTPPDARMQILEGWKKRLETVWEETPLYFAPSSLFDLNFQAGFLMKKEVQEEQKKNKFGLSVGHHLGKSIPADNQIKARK

Structure (SMILES)	inhibition [1]	CD [2]	IC50 [3]	Survival [4]	inhibition at 50 µM (Aromatase)	Survival [5]	Survival (HEK293 [6])	Ratio [7]	viability at 50 µM (MCF7 [8])	inhibition (HEK293 [9])	IC50 [10]	IC50 (MCF7 [11])
C=CCOC(=O)N1Cc2[nH]c3ccccc3c2C[C@@H]1C(=O)OC	57.1%	15.9 µM	27.7 µM	91.6%	35.1%	77.3%	97.6%	2.8	69.5%	50.7%	–	–
COC(=O)[C@@H]1Cc2c([nH]c3ccccc23)CN1	12.5%	–	–	104%	18.3%	125%	38.6%	1.1	–	58.3%	38.9 µM	–
COC(=O)[C@H]1Cc2c([nH]c3ccccc23)CN1C(=O)NC12CC3CC(CC(C3)C1)C2	64.7%	–	11.7 µM	63.2%	39.9%	30.6%	110%	0.4	9.9%	36.5%	–	14.7 µM
COC(=O)[C@@H]1Cc2c([nH]c3ccccc23)CN1Cc1ccccc1	68.2%	–	32 µM	85.9%	31.5%	100%	28.8%	1.6	–	60.4%	30.7 µM	–
CCCCCNC(=O)N1Cc2[nH]c3ccccc3c2C[C@@H]1C(=O)OC	36.2%	0.2 µM	–	90.5%	11.1%	12.7%	140%	4.3	50.5%	62.1%	15.9 µM	–
C#CCN1Cc2[nH]c3ccccc3c2C[C@@H]1C(=O)OC	41.1%	50 µM	–	114%	31.7%	77.2%	227%	2	–	43.6%	–	–
COC(=O)[C@H]1Cc2c([nH]c3ccccc23)CN1	7.2%	–	–	116%	14.3%	115%	60.3%	1.1	–	58.4%	22.1 µM	–
O=C(O)[C@@H]1Cc2c([nH]c3ccccc23)CN1CC1CC1	-7%	27.6 µM	–	135%	30.2%	90.7%	234%	2.4	108%	33.7%	–	–
Cc1ccc(S(=O)(=O)N[C@@H](Cc2ccccc2)C(=O)CCl)cc1 [TPCK]	–	–	–	–	–	–	–	–	–	–	4.9 µM	–
COC(=O)[C@H]1Cc2c([nH]c3ccccc23)CN1Cc1ccccc1	74.7%	–	32.9 µM	81.2%	38.4%	96.8%	77.1%	1.2	–	54.4%	44.2 µM	–
COC(=O)[C@H]1Cc2c([nH]c3ccccc23)CN1Cc1ccc(O)cc1	63.7%	–	37.5 µM	87.3%	38.7%	98.6%	122%	1.8	100%	33.5%	–	–
C=CCOC(=O)N1Cc2[nH]c3ccccc3c2C[C@H]1C(=O)O	-6.3%	26.5 µM	–	135%	38.4%	82.9%	109%	2.4	–	35.6%	–	–
O=C(O)[C@@H]1Cc2c([nH]c3ccccc23)CN1Cc1ccccc1	6.9%	8.1 µM	–	119%	28%	105%	49.1%	2.4	–	59.5%	21.4 µM	–
C#CCN1Cc2[nH]c3ccccc3c2C[C@H]1C(=O)O	7%	18.7 µM	–	126%	30.5%	91.9%	228%	2.2	112%	50.2%	–	–
CC[C@@]1(O)C(=O)OCc2c1cc1n(c2=O)Cc2cc3ccccc3nc2-1 [CAMPTOTHECIN]	–	–	–	–	–	–	–	–	–	–	–	0.056 µM
COC(=O)[C@H]1Cc2c([nH]c3ccccc23)CN1C(=O)NC(C)C	16.2%	8.6 µM	–	89.4%	32.6%	77%	143%	2.7	66.1%	73.7%	21.2 µM	–
COC(=O)[C@@H]1Cc2c([nH]c3ccccc23)CN1S(=O)(=O)c1ccc(Br)cc1	70.6%	–	23.1 µM	89.2%	36.7%	36.4%	186%	0.2	-2.1%	32.8%	–	–
